In article PMC4180220 (Drug metabolism letters, 2012):
Entries after “also recorded” stand apart in the source; their conditions may differ. Like-named read-outs stand apart in the source and are kept apart here.

Legend:
Assay type in all cases: biochemical
P450 1A1 [1] = target: T1, P450 1A1 (Homo sapiens, UniProt P04798); test: Ethoxyresorufin O-deethylation
T1 sequence (P04798 1-512): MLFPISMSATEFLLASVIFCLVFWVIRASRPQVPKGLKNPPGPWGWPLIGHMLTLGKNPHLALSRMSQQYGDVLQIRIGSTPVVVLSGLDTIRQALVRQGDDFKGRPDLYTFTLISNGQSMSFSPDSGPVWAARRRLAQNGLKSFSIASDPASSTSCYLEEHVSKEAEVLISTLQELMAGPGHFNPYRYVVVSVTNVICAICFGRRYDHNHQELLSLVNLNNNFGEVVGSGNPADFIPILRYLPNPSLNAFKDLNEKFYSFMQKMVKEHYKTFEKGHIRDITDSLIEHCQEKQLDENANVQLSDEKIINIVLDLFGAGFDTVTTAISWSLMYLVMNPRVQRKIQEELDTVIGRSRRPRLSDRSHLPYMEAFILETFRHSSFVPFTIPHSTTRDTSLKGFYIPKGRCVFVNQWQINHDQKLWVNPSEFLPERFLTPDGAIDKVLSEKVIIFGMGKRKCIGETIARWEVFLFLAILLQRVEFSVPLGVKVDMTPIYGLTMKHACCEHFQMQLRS

human P450 1A2 = target: T2, human P450 1A2 (Homo sapiens, UniProt P05177); test: Methoxyresorufin O-demethylation
T2 sequence (P05177 1-516): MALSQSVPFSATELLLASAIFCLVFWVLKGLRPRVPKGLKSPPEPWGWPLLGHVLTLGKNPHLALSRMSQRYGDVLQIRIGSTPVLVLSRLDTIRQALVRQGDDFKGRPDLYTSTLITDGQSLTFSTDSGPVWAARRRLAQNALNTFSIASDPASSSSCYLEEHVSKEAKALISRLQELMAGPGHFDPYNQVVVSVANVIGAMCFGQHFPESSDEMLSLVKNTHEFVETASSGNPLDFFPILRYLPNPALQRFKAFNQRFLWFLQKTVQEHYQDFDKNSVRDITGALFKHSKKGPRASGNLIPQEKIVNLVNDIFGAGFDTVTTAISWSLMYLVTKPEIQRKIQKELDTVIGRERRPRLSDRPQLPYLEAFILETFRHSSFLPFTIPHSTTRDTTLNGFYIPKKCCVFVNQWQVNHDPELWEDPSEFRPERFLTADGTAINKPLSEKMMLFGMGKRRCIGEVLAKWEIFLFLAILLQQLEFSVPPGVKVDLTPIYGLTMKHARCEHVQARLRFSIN

human P450 2A6 = target: T3, human P450 2A6 (Homo sapiens, UniProt P11509); test: Coumarin 7-hydroxylation inhibition assay
T3 sequence (P11509 1-494): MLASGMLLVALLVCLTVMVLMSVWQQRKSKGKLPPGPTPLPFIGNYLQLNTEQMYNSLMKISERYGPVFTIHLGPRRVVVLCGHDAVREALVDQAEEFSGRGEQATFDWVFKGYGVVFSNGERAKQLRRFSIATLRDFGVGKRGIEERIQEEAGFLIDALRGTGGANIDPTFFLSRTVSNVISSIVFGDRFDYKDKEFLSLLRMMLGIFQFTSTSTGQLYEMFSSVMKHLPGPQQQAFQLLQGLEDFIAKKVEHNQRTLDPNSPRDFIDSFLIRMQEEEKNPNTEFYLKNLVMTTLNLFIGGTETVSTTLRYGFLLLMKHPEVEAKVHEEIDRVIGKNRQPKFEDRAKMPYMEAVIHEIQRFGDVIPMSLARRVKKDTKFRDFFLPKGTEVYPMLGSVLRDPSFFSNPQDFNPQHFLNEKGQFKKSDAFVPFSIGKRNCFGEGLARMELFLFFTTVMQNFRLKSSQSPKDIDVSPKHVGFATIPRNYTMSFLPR

rat P4502B1 = target: T4, rat P4502B1 (Rattus norvegicus, UniProt P00176); test: Pentoxyresorufin O-depentylation
T4 sequence (P00176 1-491): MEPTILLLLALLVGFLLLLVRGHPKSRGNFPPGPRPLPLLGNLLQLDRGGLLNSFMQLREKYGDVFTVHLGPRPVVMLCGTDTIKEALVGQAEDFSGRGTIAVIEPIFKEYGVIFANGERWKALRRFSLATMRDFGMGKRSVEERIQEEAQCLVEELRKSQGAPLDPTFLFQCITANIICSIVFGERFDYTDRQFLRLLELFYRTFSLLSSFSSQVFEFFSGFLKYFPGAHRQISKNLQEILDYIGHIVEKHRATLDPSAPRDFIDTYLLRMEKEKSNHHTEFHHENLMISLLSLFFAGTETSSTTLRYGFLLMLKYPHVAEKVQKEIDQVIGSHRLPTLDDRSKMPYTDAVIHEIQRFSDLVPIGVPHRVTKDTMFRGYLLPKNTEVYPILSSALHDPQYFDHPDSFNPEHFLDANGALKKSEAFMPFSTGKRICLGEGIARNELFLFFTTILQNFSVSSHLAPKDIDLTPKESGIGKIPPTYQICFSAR
How it was run: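 Rat P450 2B1 supersomes (5 nM final) and resorufin pentyl ether (5 μM final) in 0.1 M potassium phosphate pH 7.6 with MgCl2; test compound in DMSO. Started with NADPH regenerating system (NADP+, glucose-6-phosphate, G6P dehydrogenase), 37°C. Resorufin fluorescence (535/585 nm) progress curves fit second-order; linear coefficient taken as activity.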

P450 1A1 [2] = target: T1, P450 1A1; test: Mechanism-based inhibition of P450 1A1; details: NADPH-dependency assay
How it was run: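 Human P450 1A1 supersomes (5 nM final) pre-incubated 5 min at 37°C with the test compound at varied concentrations in 0.1 M potassium phosphate pH 7.6 with MgCl2, with or without NADPH regenerating system. Reaction started with resorufin ethyl ether (5 μM final) plus buffer or the regenerating system. Resorufin formation followed at 535 nm ex/585 nm em, 37°C; DMSO controls.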

[3] = compounds of this study, log conversion of the IC50
[4] = read-out: IC50 2A6, human P450 2A6 supersomes, coumarin 5 μM, Dixon plot

Structure (SMILES)	Actual (EL) logIC50 (9-logIC50), P450 1A1 (P450 1A1 [1]; [3])	Actual (EL) logIC50 (9-logIC50), P450 1A2 (human P450 1A2; [3])	IC50 (human P450 2A6; [4])	also measured
O=c1cc(-c2ccccc2O)oc2ccccc12 [2′-HF, reference compound]	4.7518	5.0273	> 50 µM	–
C#CCOc1ccccc1-c1cc(=O)c2ccccc2o1 [2′-PF, 2′-flavone propargyl ether]	6.2518	5.8894	> 10 µM	Inhibition of P450 2B1 (in words) (rat P4502B1): inhibited
O=c1cc(-c2cccc(O)c2)oc2ccccc12 [3′-HF, reference compound]	5.3010	5.0353	> 50 µM	–
C#CCOc1cccc(-c2cc(=O)c3ccccc3o2)c1 [3′-PF, 3′-flavone propargyl ether]	7.6990	6.1739	> 10 µM	Mechanism-based inhibition of P450 1A1 (in words) (P450 1A1 [2]): ability to cause mechanism-based inhibition; also recorded: exhibited mechanism-based inhibition
O=c1cc(-c2ccc(O)cc2)oc2ccccc12 [4′-HF, reference compound]	4.7378	5.1858	> 50 µM	–
C#CCOc1ccc(-c2cc(=O)c3ccccc3o2)cc1 [4′-PF, 4′-flavone propargyl ether]	6.1871	5.8962	> 10 µM	–
O=c1cc(-c2ccccc2)oc2cccc(O)c12 [Compound 5-HF, 5-hydroxy flavone, reference compound]	–	–	–	IC50 (rat P4502B1): > 50 µM; IC50 (human P450 2A6): > 50 µM
C#CCOc1cccc2oc(-c3ccccc3)cc(=O)c12 [Compound 5-PF, 5-flavone propargyl ether]	5.7959	6.4202	> 10 µM	–
O=c1cc(-c2ccccc2)oc2ccc(O)cc12 [Compound 6-HF, reference compound]	4.9080	5.1599	> 50 µM	–
C#CCOc1ccc2oc(-c3ccccc3)cc(=O)c2c1 [Compound 6-PF, 6-flavone propargyl ether]	6.4318	–	> 10 µM	–
C#CCOc1ccc2c(c1)C(=O)CC(c1ccccc1)O2 (centres unmarked) [Compound 6-PFN, 6-flavanone propargyl ether]	–	–	–	Actual (EL) logIC50 (9-logIC50), P450 1A1 (P450 1A1 [1]): 5.2388; IC50 (P450 1A1 [1]): 5.77 µM; IC50 (human P450 1A2): > 10 µM; Inhibition of P450 1A2 (in words) (human P450 1A2): did not show inhibition; Inhibition of P450 2B1 (in words) (rat P4502B1): inhibited; IC50 (human P450 2A6): > 10 µM
O=c1cc(-c2ccccc2)oc2cc(O)ccc12 [Compound 7-HF, 7-hydroxy flavone, reference compound]	–	–	–	IC50 (P450 1A1 [1]): 6.79 µM; IC50 (human P450 1A2): 2.55 µM; IC50 (rat P4502B1): > 50 µM; IC50 (human P450 2A6): > 50 µM; Mechanism-based inhibition of P450 1A1 (in words) (P450 1A1 [2]): exhibited mechanism-based inhibition
C#CCOc1ccc2c(=O)cc(-c3ccccc3)oc2c1 [Compound 7-PF, 7-flavone propargyl ether]	–	–	> 10 µM	–
C#CCOc1ccc2c(c1)OC(c1ccccc1)CC2=O (centres unmarked) [Compound 7-PFN, 7-flavanone propargyl ether]	–	–	–	Actual (EL) logIC50 (9-logIC50), P450 1A1 (P450 1A1 [1]): 5.2233; IC50 (P450 1A1 [1]): 5.98 µM; Actual (EL) logIC50 (9-logIC50), P450 1A2 (human P450 1A2): 6.0132; IC50 (human P450 1A2): 0.97 µM; IC50 (human P450 2A6): > 10 µM
